This is an account of results in paper PMC4340355 (ACS Chemical Biology, 2014).

Format in all cases: biochemical
Assay [1] concerns the target T1, chymotrypsin-like (ChL) activity of rabbit proteasome fraction II (Oryctolagus cuniculus, UniProt G1T4Q9).
T1 sequence (G1T4Q9 1-263): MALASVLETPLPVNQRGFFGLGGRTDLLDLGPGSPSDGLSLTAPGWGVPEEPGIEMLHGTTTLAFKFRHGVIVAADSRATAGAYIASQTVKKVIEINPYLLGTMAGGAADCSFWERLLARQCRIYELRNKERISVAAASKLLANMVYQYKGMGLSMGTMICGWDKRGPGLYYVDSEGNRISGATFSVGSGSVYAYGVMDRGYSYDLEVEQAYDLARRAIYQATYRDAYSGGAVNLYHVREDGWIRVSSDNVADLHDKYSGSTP
The experiment in a line: Inhibition of proteasome-catalyzed hydrolysis of ChL sensor ChL1–488.

For assay [2], the target named is T2, caspase-like (CaL) activity of rabbit proteasome fraction II (Oryctolagus cuniculus, UniProt A0A5F9DQW2).
T2 sequence (A0A5F9DQW2 1-212): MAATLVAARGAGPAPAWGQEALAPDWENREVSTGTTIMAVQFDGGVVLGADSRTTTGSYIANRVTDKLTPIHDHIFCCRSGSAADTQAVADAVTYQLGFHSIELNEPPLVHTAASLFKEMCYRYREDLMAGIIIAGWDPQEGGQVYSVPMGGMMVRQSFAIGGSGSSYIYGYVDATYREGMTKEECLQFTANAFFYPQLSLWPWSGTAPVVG
The experiment in a line: Inhibition of proteasome-catalyzed hydrolysis of CaL sensor CaL1–633.

The test system of assay [3] is proteasome.
The test system of assay [4] is rabbit proteasome fraction II. The experiment in a line: Rate of proteolysis. The method in brief:
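Fluorescence followed 2 h at RT. Rate came from a linear fit to the first 10% substrate consumption. FU were converted to μmol via overnight-spiked fold change and a standard line. No-enzyme controls were run. Values are mean ± SD of triplicates.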

Assay [5] deals with yeast proteasome CaL mutant (Saccharomyces cerevisiae, UniProt P25043+P30656+P38624). The experiment in a line: Rate of sensor cleavage by yeast deficient lysate, CaL mutant.

Read-outs that look alike come from different tables or passages of the source. Peptide text beside a SMILES is read from it. * marks the point of attachment. Cbz = O=C(OCc1ccccc1)*

A word on the IC50: it is the point on the concentration scale where inhibition reaches its midpoint. Read a high IC50 as weaker potency in that assay. As for `CC(C)C[C@@H](C=O)NC(=O)[C@H](CC(C)C)NC(=O)[C@H](CC(C)C)NC(=O)OCc1ccccc1` [MG132] (Cbz-Leu-Leu-Leu-aldehyde), the values for the IC50 in assay [1] and in assay [2] were 0.62 ± 0.06 µM and 180 ± 150 µM, respectively.
For the molecule DyLight633–nLPnLDK(AB40) [CaL1–633], the “effect on TL activity” value in assay [3] (in the presence of CaL1–633) is “reduced”. For the same molecule, the specific activity is given as 0.03 ± 0.001 nmol min^–1 mg^–1 enzyme in assay [4] (2.5 μM sensor) and 0.02 ± 0.002 nmol min^–1 mg^–1 enzyme in assay [4] (5 μM sensor). Also, the “proteolysis by the proteasome containing the mutation in the CaL subunit” value in assay [5] is recorded as “not proteolyzed”.
Turning to FAM–HHSLK(AB40) [ChL1–488], the “reduction of the rate of proteolysis of ChL1–488” value in assay [3] (in the presence of CaL1–633) is reported as “up to 90%”; in assay [3] (in the presence of TL1–550) it was “up to 50%”. For the same molecule, the specific activity in assay [4] (2.5 μM sensor) turned out to be 0.22 ± 0.02 nmol min^–1 mg^–1 enzyme; in assay [4] (5 μM sensor), 0.31 ± 0.03 nmol min^–1 mg^–1 enzyme.
As to TAMRA–LRRK(AB40) [TL1–550], in assay [3] (in the presence of TL1–550), the “effect on CaL activity” value was “impaired”. Moreover, the “enhancement of the rate of TL1–550 hydrolysis” value in assay [3] (when ChL1–488 is present) is given as “up to 5 fold”. The specific activity in assay [4] (2.5 μM sensor) stood at 0.05 ± 0.003 nmol min^–1 mg^–1 enzyme; in assay [4] (5 μM sensor), 0.06 ± 0.001 nmol min^–1 mg^–1 enzyme.
